Test results published in ChEMBL document CHEMBL1153444, “Discovery of dual inhibitors targeting both HIV-1 capsid and human cyclophilin A to inhibit the assembly and uncoating of the viral capsid” (Bioorg Med Chem, 2009).
The source made the active and inactive calls. The calls are words filed in the database; no cut-off is given here.

What was measured:
[1] = Therapeutic index, TC50 for human CEM cells to EC50 for SIV; format: cell-based, CCRF-CEM
[2] = target: T1, Peptidyl-prolyl cis-trans isomerase A (Homo sapiens, UniProt P62937); assay: Binding affinity to human cyclophilin A by intrinsic tryptophan fluorescence titration assay; details: read-out: Kd
T1 sequence (P62937 whole entry): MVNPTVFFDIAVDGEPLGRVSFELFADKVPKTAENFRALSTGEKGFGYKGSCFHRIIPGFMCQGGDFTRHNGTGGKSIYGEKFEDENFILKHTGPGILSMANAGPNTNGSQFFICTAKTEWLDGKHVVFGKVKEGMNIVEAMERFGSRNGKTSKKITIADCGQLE
Outline: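 CypA intrinsic tryptophan fluorescence titration in 20 mM Tris–HCl, 100 mM NaCl, pH 7.4, at 25 °C, with compounds from 10 mM DMSO stocks. Excitation was 280 nm and emission was read at 340 nm. Kd was obtained by fitting intensity against final compound concentration to F₀/F = 1 + Ka·C.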

[3] = test system: Simian immunodeficiency virus; assay: Antiviral activity against SIV in human CEM cells assessed as inhibition of virus-induced cytopathogenicity; format: functional, organism-based, CCRF-CEM; details: Simian immunodeficiency virus, CCRF-CEM; read-out: EC50
Outline: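 SIV syncytium assay in CEM174 cells (2 × 10⁵ cells/ml) infected with 100 TCID₅₀ SIV per well alongside serial compound dilutions. Cultures were kept 5 days at 37 °C in humidified 5% CO₂, then giant-cell formation was scored microscopically. EC₅₀ is the concentration protecting cells from SIV cytopathogenicity by 50%.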

[4] = target: Protease (Human immunodeficiency virus 1) (UniProt Q9YQ12); assay: Inhibition of HIV1 protease
Chain of Protease (Human immunodeficiency virus 1) (Q9YQ12 as listed by the source): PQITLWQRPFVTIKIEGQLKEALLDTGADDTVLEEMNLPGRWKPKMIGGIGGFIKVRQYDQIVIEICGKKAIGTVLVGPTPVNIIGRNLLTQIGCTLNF
Outline: (§1)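 HIV-1 protease was preincubated with inhibitor (DMSO) for 20 min at room temperature in 0.1 M MES, 0.2 M NaCl, 5 mM EDTA, pH 5.5. The reaction was started with substrate Lys-Ala-Arg-Val-Leu-Phe(NO₂)-Glu-Ala-Met, and hydrolysis was followed as the A280 decrease over 40 min. Inhibition ratio was taken from Ai/A₀, with and without inhibitor.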

[5] = target: Structural capsid protein (Human immunodeficiency virus 1) (UniProt Q76129); assay: Binding affinity to HIV1 capsid assessed as assembly rate per minute by ultraviolet spectrophotometry assay
Chain of Structural capsid protein (Human immunodeficiency virus 1) (Q76129 as listed by the source): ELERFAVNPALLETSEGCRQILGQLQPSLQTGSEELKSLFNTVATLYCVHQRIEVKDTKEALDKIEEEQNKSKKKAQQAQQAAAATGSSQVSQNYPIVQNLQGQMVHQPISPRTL
Outline: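 Turbidity was read at 350 nm every 10 s after a short equilibration delay. Assembly rate (mOD/min) was taken from the initial slope of absorbance versus time.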

[6] = Cytotoxicity against human CEM cells; format: cell-based; details: CEM cells (CCRF-CEM), read-out: TC50 (the source's name)
[7] = target: Human immunodeficiency virus type 1 integrase (Human immunodeficiency virus 1) (UniProt Q7ZJM1); assay: Inhibition of HIV1 integrase at 20 uM; design: scale not given: the % may be the effect or the level left
Chain of Human immunodeficiency virus type 1 integrase (Human immunodeficiency virus 1) (Q7ZJM1 as listed by the source): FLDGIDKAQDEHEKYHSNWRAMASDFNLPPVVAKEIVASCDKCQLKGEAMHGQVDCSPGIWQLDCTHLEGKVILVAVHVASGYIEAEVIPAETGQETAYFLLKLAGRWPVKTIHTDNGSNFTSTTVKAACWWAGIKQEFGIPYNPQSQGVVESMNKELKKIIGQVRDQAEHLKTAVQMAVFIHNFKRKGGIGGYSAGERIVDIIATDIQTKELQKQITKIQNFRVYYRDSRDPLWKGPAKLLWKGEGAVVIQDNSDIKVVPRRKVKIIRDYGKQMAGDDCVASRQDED
Outline: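 Recombinant HIV-1 integrase (E. coli) was preincubated with compound for 30 min. It was then incubated for 30 min at 37 °C on plate-immobilized donor duplex in Tris–HCl pH 7.8, 25 mM NaCl, 7.5 mM MgCl₂, 5 mM β-mercaptoethanol and BSA. Biotinylated target duplex was added for 1 h at 37 °C. Integration products were detected by pNPP phosphatase read-out at A405, and inhibition was taken as the decrease in final absorbance.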

[8] = target: T1, Peptidyl-prolyl cis-trans isomerase A; assay: Inhibition of human cyclophilin A at 6 degC
Outline: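 PPIase assay at 6 °C in 50 mM HEPES, 100 mM NaCl, using Suc-AAPF-pNA substrate (3 mM stock in THF with 480 mM LiCl). A390 was recorded for 20 s after about a 6 s mixing delay. Cis–trans rate constants came from nonlinear least-squares fits to an integrated first-order equation, and IC₅₀ was calculated from these.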

[9] = target: Protease (Human immunodeficiency virus 1) (UniProt Q9YQ12); assay: Inhibition of HIV1 protease assessed as decrease in UV absorbance at 10 uM; outline: as §1

| inhibition [9] [%] | Compound | selectivity ratio [1] | Kd [2] [µM] | EC50 [3] [µM] | Activity [4] | Activity (milli optical density/minute) [5] | CC50 [6] [µM] | Activity [7] [%] | IC50 [8] [µM] |
| --- | --- | --- | --- | --- | --- | --- | --- | --- | --- |
|  | COc1ccc(NC(=S)Nc2ccc3ccccc3c2)cc1 | 7 | 124 | 2.3 | inactive | 66.7 | 16.1 | < 20 |  |
|  | Cc1cc(NS(=O)(=O)c2ccc(NC(=S)Nc3cccc(Br)c3)cc2)no1 | 66 | 88.6 | 0.9 |  | 31.2 | 58.7 |  | 0.45 |
|  | CCN(CC)c1nc(C)c([N+](=O)[O-])c(NCCNC(=S)Nc2cccc(Br)c2)n1 | 4 | 79.3 | 7.4 |  | 88.1 | 26.2 |  | 0.81 |
|  | O=C1OCc2ccc(NC(=S)Nc3cc(Cl)c(Cl)cc3Cl)cc21 | 8 | 147 | 3 | inactive | 67.8 | 24.4 | < 20 |  |
|  | Cc1ccc(NC(=S)Nc2ccc(S(=O)(=O)Nc3nccs3)cc2)cc1 | 9 | 76.9 | 2.2 |  | 59 | 20.9 |  | 0.45 |
| > 90 | CC(C)(C)NC(=O)[C@@H]1CN(Cc2cccnc2)CCN1C[C@@H](O)C[C@@H](Cc1ccccc1)C(=O)N[C@H]1c2ccccc2C[C@H]1O |  |  |  |  |  |  |  |  |
|  | O=C1OCc2ccc(NC(=S)Nc3cccc(Br)c3)cc21 | 7 | 125 | 4.6 | inactive | 69.6 | 30.8 | < 20 |  |
|  | COc1ccc(NS(=O)(=O)c2ccc(NC(=S)Nc3ccc(Cl)cc3)cc2)cc1 | 19 | 60.8 | 4.1 |  | 26.3 | 77.5 |  |  |
|  | Cc1ccc(NC(=S)Nc2ccc(S(=O)(=O)Nc3cc(C)on3)cc2)cc1 | 4 | 119 | 9.6 |  | 45.9 | 41.4 |  |  |
|  | COc1ccc(NC(=S)Nc2ccc3c(c2)C(=O)OC3)cc1 | 20 | 172 | 4.7 | inactive | 59.1 | 91.9 | < 20 |  |
|  | Cc1cc(NS(=O)(=O)c2ccc(NC(=S)Nc3cccc(F)c3)cc2)no1 | 8 | 128 | 11.6 |  | 76.2 | 88 |  | 0.38 |
|  | Cc1cc(NS(=O)(=O)c2ccc(NC(=S)Nc3ccccc3)cc2)no1 | 7 | 88.1 | 7.5 |  | 39.2 | 49.7 |  | 0.58 |
|  | O=S(=O)(Nc1nccs1)c1ccc(NC(=S)Nc2ccc(Cl)cc2)cc1 | 3 | 51 | 5.7 | inactive | 52.5 | 19.1 | < 20 | 0.13 |
|  | COc1ccc(NC(=S)Nc2ccc(S(=O)(=O)Nc3cc(C)on3)cc2)cc1 | 27 | 101 | 1.5 | inactive | 40 | 41.9 | < 20 |  |
|  | O=C1OCc2ccc(NC(=S)Nc3cccc(F)c3)cc21 | 10 | 140 | 6.3 | inactive | 78.6 | 60.2 | < 20 |  |
